Data reported in ChEMBL document CHEMBL1121808 (1981).
Peptide text beside a SMILES is read from it.

Legend:
Assay type in all cases: functional
[1] = Relative potency expressed in percent to that of neurotensin was measured using guinea pig atria
How it was run: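 Both atria dissected free of ventricles, fat and blood; beating spontaneously under 0.5 g resting tension in 15-mL baths of oxygenated Krebs at 30 °C. Equilibrated 45–60 min before peptide exposure. Contractile force recorded isometrically via force-displacement transducer.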

[2] = Relative potency expressed in percent to that of neurotensin was measured using perfused rat heart assay
How it was run: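 Male albino Wistar rats heparinized i.p. (2.5 mg/rat), then killed. Hearts perfused with filtered, oxygenated Krebs at 37 °C by peristaltic pump, flow raised over 5 min to 8 mL/min (perfusion pressure 70–90 mmHg). Stabilized 30 min before peptide infusion. Read-out: change in perfusion pressure via aortic-cannula side-arm transducer.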

[3] = Relative potency expressed in percent to that of neurotensin was measured using rat stomach strips assay

Molecule	Relative potency [1]	Relative potency [2]	Relative potency [3]
CC[C@H](C)[C@H](NC(=O)[C@@H](Cc1c[nH]c2ccccc12)NC(=O)[C@@H]1CCCN1C(=O)[C@H](CCCN=C(N)N)NC(=O)[C@H](CCCN=C(N)N)NC(=O)[C@@H]1CCCN1C(=O)[C@H](CCCCN)NC(=O)[C@H](CC(N)=O)NC(=O)[C@H](CCC(=O)O)NC(=O)[C@H](Cc1ccc(O)cc1)NC(=O)[C@H](CC(C)C)NC(=O)[C@@H]1CCC(=O)N1)C(=O)N[C@@H](CC(C)C)C(=O)O	0.01%	0.1%	0.64%
CC[C@H](C)[C@H](NC(=O)[C@H](Cc1ccccc1)NC(=O)[C@@H]1CCCN1C(=O)[C@H](CCCN=C(N)N)NC(=O)[C@H](CCCN=C(N)N)NC(=O)[C@@H]1CCCN1C(=O)[C@H](CCCCN)NC(=O)[C@H](CC(N)=O)NC(=O)[C@H](CCC(=O)O)NC(=O)[C@H](Cc1ccc(O)cc1)NC(=O)[C@H](CC(C)C)NC(=O)[C@@H]1CCC(=O)N1)C(=O)N[C@@H](CC(C)C)C(=O)O	15%	1.4%	16%
CC[C@H](C)[C@H](NC(=O)[C@H](Cc1ccc(O)cc1)NC(=O)[C@@H]1CCCN1C(=O)[C@H](CCCNC(=N)N)NC(=O)[C@@H](N)CCCNC(=N)N)C(=O)N[C@@H](CC(C)C)C(=O)O	52%	102%	69%
CC(C)C[C@H](NC(=O)[C@@H]1CCC(=O)N1)C(=O)N[C@@H](Cc1ccc(O)cc1)C(=O)N[C@@H](CCC(=O)O)C(=O)N[C@@H](CC(N)=O)C(=O)N[C@@H](CCCCN)C(=O)N1CCC[C@H]1C(=O)N[C@@H](CCCN=C(N)N)C(=O)N[C@@H](CCCN=C(N)N)C(=O)N1CCC[C@H]1C(=O)O	0%	0%	0%
CC[C@H](C)[C@H](NC(=O)[C@H](CC(C)C)NC(=O)[C@@H]1CCCN1C(=O)[C@H](CCCN=C(N)N)NC(=O)[C@H](CCCN=C(N)N)NC(=O)[C@@H]1CCCN1C(=O)[C@H](CCCCN)NC(=O)[C@H](CC(N)=O)NC(=O)[C@H](CCC(=O)O)NC(=O)[C@H](Cc1ccc(O)cc1)NC(=O)[C@H](CC(C)C)NC(=O)[C@@H]1CCC(=O)N1)C(=O)N[C@@H](CC(C)C)C(=O)O	< 0.01%	0.01%	~0.03%
H-ENKPRRPYIL-OH	99%	92%	85%
CC[C@H](C)[C@H](NC(=O)[C@H](C)NC(=O)[C@@H]1CCCN1C(=O)[C@H](CCCN=C(N)N)NC(=O)[C@H](CCCN=C(N)N)NC(=O)[C@@H]1CCCN1C(=O)[C@H](CCCCN)NC(=O)[C@H](CC(N)=O)NC(=O)[C@H](CCC(=O)O)NC(=O)[C@H](Cc1ccc(O)cc1)NC(=O)[C@H](CC(C)C)NC(=O)[C@@H]1CCC(=O)N1)C(=O)N[C@@H](CC(C)C)C(=O)O	<0.01%	0.01%	0.01%
CC[C@H](C)[C@H](NC(=O)[C@H](Cc1ccc(O)cc1)NC(=O)[C@@H]1CCCN1C(=O)[C@@H](C)NC(=O)[C@H](CCCN=C(N)N)NC(=O)[C@@H]1CCCN1C(=O)[C@H](CCCCN)NC(=O)[C@H](CC(N)=O)NC(=O)[C@H](CCC(=O)O)NC(=O)[C@H](Cc1ccc(O)cc1)NC(=O)[C@H](CC(C)C)NC(=O)[C@@H]1CCC(=O)N1)C(=O)N[C@@H](CC(C)C)C(=O)O	2.6%	0.3%	1.5%
CC(C)C[C@H](NC(=O)[C@@H]1CCC(=O)N1)C(=O)N[C@@H](Cc1ccc(O)cc1)C(=O)N[C@@H](CCC(=O)O)C(=O)N[C@@H](CC(N)=O)C(=O)N[C@@H](CCCCN)C(=O)N1CCC[C@H]1C(=O)N[C@@H](CCCN=C(N)N)C(=O)N[C@@H](CCCN=C(N)N)C(=O)N1CCC[C@H]1C(=O)N[C@@H](Cc1ccc(O)cc1)C(=O)O	<0.01%	<0.01%	<0.01%
CC[C@H](C)[C@H](NC(=O)[C@H](Cc1ccc(O)cc1)NC(=O)CNC(=O)[C@H](CCCN=C(N)N)NC(=O)[C@H](CCCN=C(N)N)NC(=O)[C@@H]1CCCN1C(=O)[C@H](CCCCN)NC(=O)[C@H](CC(N)=O)NC(=O)[C@H](CCC(=O)O)NC(=O)[C@H](Cc1ccc(O)cc1)NC(=O)[C@H](CC(C)C)NC(=O)[C@@H]1CCC(=O)N1)C(=O)N[C@@H](CC(C)C)C(=O)O	~0.01%	<0.01%	~0.01%
CC[C@H](C)[C@H](NC(=O)[C@@H](Cc1ccccc1)NC(=O)[C@@H]1CCCN1C(=O)[C@H](CCCN=C(N)N)NC(=O)[C@H](CCCN=C(N)N)NC(=O)[C@@H]1CCCN1C(=O)[C@H](CCCCN)NC(=O)[C@H](CC(N)=O)NC(=O)[C@H](CCC(=O)O)NC(=O)[C@H](Cc1ccc(O)cc1)NC(=O)[C@H](CC(C)C)NC(=O)[C@@H]1CCC(=O)N1)C(=O)N[C@@H](CC(C)C)C(=O)O	~0.01%	<0.01%	~0.02%
H-PRRPYIL-OH	49%	59%	65%
H-YENKPRRPYIL-OH	84%	85%	90%
CC[C@H](C)[C@H](NC(=O)[C@H](Cc1ccc(O)cc1)NC(=O)[C@@H]1CCCN1C(=O)[C@@H](N)CCCN=C(N)N)C(=O)N[C@@H](CC(C)C)C(=O)O	1.3%	1.6%	11%
CC[C@H](C)[C@H](NC(=O)[C@H](Cc1ccc(O)cc1)NC(=O)[C@@H]1CCCN1C(=O)[C@H](CCCN=C(N)N)NC(=O)[C@H](CCCN=C(N)N)NC(=O)[C@@H]1CCCN1C(=O)[C@@H](N)CCCCN)C(=O)N[C@@H](CC(C)C)C(=O)O	73%	84%	78%
CC[C@H](C)[C@H](NC(=O)[C@H](Cc1ccc(O)cc1)NC(=O)[C@@H]1CCCN1C(=O)[C@H](CCCN=C(N)N)NC(=O)[C@H](CCCN=C(N)N)NC(=O)[C@@H]1CCCN1C(=O)[C@H](CCCCN)NC(=O)[C@H](CC(N)=O)NC(=O)[C@H](CCC(=O)O)NC(=O)[C@H](Cc1ccc(O)cc1)NC(=O)[C@@H](N)CC(C)C)C(=O)N[C@@H](CC(C)C)C(=O)O	94%	87%	90%
CC[C@H](C)[C@H](NC(=O)[C@H](Cc1ccc(O)cc1)NC(=O)[C@@H]1CCCN1C(=O)[C@H](CCCN=C(N)N)NC(=O)[C@H](CCCN=C(N)N)NC(=O)[C@@H]1CCCN1C(=O)[C@H](CCCCN)NC(=O)[C@H](CC(N)=O)NC(=O)[C@H](CCC(=O)O)NC(=O)[C@H](Cc1ccc(O)cc1)NC(=O)[C@H](CC(C)C)NC(=O)[C@@H]1CCC(=O)N1)C(=O)O	0.09%	0.03%	0.65%
CC[C@H](C)[C@H](NC(=O)[C@H](Cc1c[nH]c2ccccc12)NC(=O)[C@@H]1CCCN1C(=O)[C@H](CCCN=C(N)N)NC(=O)[C@H](CCCN=C(N)N)NC(=O)[C@@H]1CCCN1C(=O)[C@H](CCCCN)NC(=O)[C@H](CC(N)=O)NC(=O)[C@H](CCC(=O)O)NC(=O)[C@H](Cc1ccc(O)cc1)NC(=O)[C@H](CC(C)C)NC(=O)[C@@H]1CCC(=O)N1)C(=O)N[C@@H](CC(C)C)C(=O)O	3.2%	102%	130%
CC[C@H](C)[C@H](NC(=O)[C@H](Cc1ccc(O)cc1)NC(=O)[C@@H]1CCCN1)C(=O)N[C@@H](CC(C)C)C(=O)O (H-PYIL-OH)	0%	0%	0%
